Assay results published in ChEMBL document CHEMBL1149071, “Lignans from the wood of Abies pinsapo” (J Nat Prod, 1994).
Calls of active or inactive are those of the source. The calls are words filed in the database; no cut-off is given here.

Assays:
Format in all cases: functional, organism-based
Human alphaherpesvirus 1 = test: Antiviral activity against HSV1 at 40 ug/ml
[1] = system: Vesicular stomatitis virus; test: Antiviral activity against VSV at 40 ug/ml
Penicillium = test: Antifungal ativity against Penicillium
Outline: (§1)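 Disk diffusion on brain-heart agar plates inoculated with 0.1 ml of 8 h-old fungal cultures grown in CM medium (1% glucose, 0.5% yeast extract, 0.5% malt extract). 5-mm paper disks carrying 1 mg of sample were applied. Plates were held 2 h at 4° for diffusion, then incubated at 28°. Growth-inhibition halo (mm) was read at 18 h.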

Aspergillus niger = test: Antifungal ativity against Aspergillus niger CECT 2089; outline: as §1

COc1cc(C[C@H](COC(C)=O)Oc2ccc(C[C@@H]3[C@@H](Cc4ccc(OC(C)=O)c(OC)c4)CO[C@H]3OC(C)=O)cc2OC)ccc1OC(C)=O
Activity (Human alphaherpesvirus 1): inactive
Activity [1]: inactive

COc1cc(C[C@H]2CO[C@H](c3ccc(O)c(OC)c3)[C@H]2CO)ccc1O
Activity (Human alphaherpesvirus 1): inactive
Activity [1]: inactive
Growth-inhibition halo (Penicillium): inactive
Activity (Aspergillus niger): inactive

COc1cc(C[C@H]2COC(=O)[C@@H]2Cc2ccc(O)c(OC)c2)ccc1O
Activity (Human alphaherpesvirus 1): inactive
Activity [1]: inactive
Growth-inhibition halo (Penicillium): inactive
Activity (Aspergillus niger): inactive

COc1cc(C[C@H]2[C@H](OC(C)=O)O[C@H](c3ccc(OC(C)=O)c(OC)c3)[C@H]2COC(C)=O)ccc1OC(C)=O
Activity (Human alphaherpesvirus 1): inactive
Activity [1]: inactive

COc1cc(C[C@H](CO)Oc2ccc(C[C@H]3C(=O)OC[C@@H]3Cc3ccc(O)c(OC)c3)cc2OC)ccc1O
Growth-inhibition halo (Penicillium): inactive
Activity (Aspergillus niger): inactive

COc1cc([C@H]2OC[C@H]([C@H](OC(C)=O)c3ccc(OC(C)=O)c(OC)c3)[C@@H]2COC(C)=O)ccc1OC(C)=O
Activity (Human alphaherpesvirus 1): inactive
Activity [1]: inactive

COc1cc(C[C@H]2COC(O)[C@@H]2Cc2ccc(O)c(OC)c2)ccc1O (some centres undefined)
Activity (Human alphaherpesvirus 1): inactive
Activity [1]: inactive
Growth-inhibition halo (Penicillium): inactive
Activity (Aspergillus niger): inactive

COc1cc(C[C@H]2[C@H](OC(C)=O)OC[C@@H]2[C@H](OC(C)=O)c2ccc(OC(C)=O)c(OC)c2)ccc1OC(C)=O
Activity (Human alphaherpesvirus 1): inactive
Activity [1]: inactive

COc1cc([C@H]2OC[C@H]([C@@H](OC(C)=O)c3ccc(OC(C)=O)c(OC)c3)[C@@H]2COC(C)=O)ccc1OC(C)=O
Activity (Human alphaherpesvirus 1): inactive
Activity [1]: inactive
